“And” between values parts separate entries of the source, which are not always exact repeats. Equal values may be shown once. Where only a bound is given, the exact number is not on record here.

Data set [1] deals with JNK pathway in HEK293 cells. As to the kind of experiment: Western blot of phospho-JNK and phospho-c-Jun in anisomycin-treated HEK293 cells. It is filed as cell-based. As to conditions: for activation (phosphorylation) of JNK isoforms / phosphorylation of c-Jun (phospho-Ser-63): HEK293, 5-100 μM, 12 hours, then anisomycin. In short, it runs like this: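 HEK293 cells were pretreated for 12 hours with DMSO or test compound at 5-100 μM. The JNK pathway was then induced with anisomycin (50-100 nM) for 5-10 minutes before lysis. Western blots detected phospho-JNK and phospho-c-Jun, and an ED50 was estimated.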

The test system of data set [2] is MDA-MB-231 cells. The data set is described as follows: Transwell chemotactic cell migration assay. As to conditions: for inhibition of migration: overnight, migration in response to serum. It is filed as cell-based, human. The procedure, abridged:
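Chemotactic migration of MDA-MB-231 cells was measured in transwells. Cells were treated overnight with DMSO or test compound at 50 or 100 μM, and viability was monitored. Migrated cells on the membrane underside were stained with crystal violet. Three independent repeats.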

Data set [3] has as its system MDA-MB-231 cells. The data set is described as follows: Cell viability monitored during migration and wound assays. It is filed as cell-based, human. Conditions: for cell viability during the migration assay: transwell assay, 50 and 100 μM; for cell viability during the wound assay: up to 200 μM.
Data set [4] relates to GST-JNK1. Conditions: read-out: IC50 for displacing biotinylated pepJIP1 from GST-JNK1; cited from earlier work.
Data set [5] concerns JNK. As to conditions: read-out: in-vitro cell-free IC50; ATP-competitive; cited from earlier work.
Data set [6] deals with JNK2α2 in HEK293T cells. As to the kind of experiment: Western blot in HEK293T cells transfected with WT-JNK2α2. It is filed as cell-based. As to conditions: for JNK2α2 autophosphorylation: HEK293T over-expressing JNK2α2, without anisomycin. In short, it runs like this:
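HEK293T cells were transfected with wild-type JNK2α2 or empty pcDNA3 vector. They were treated with DMSO or varying test compound concentrations without anisomycin, or with an ATP-competitive reference JNK inhibitor with and without anisomycin. Western blots assessed JNK2α2 autophosphorylation and c-Jun phosphorylation, from which an ED50 was estimated.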

Data set [7] concerns JNK activity in Jurkat T cells. Conditions: cited from earlier work.
The subject of data set [8] is RAW264.7 cells. Conditions: LPS-stimulated RAW264.7 cells; cited from earlier work.
The target in data set [9] is ERK1 (Homo sapiens, UniProt P27361). As to the kind of experiment: MAP kinase selectivity assay, ERK1. It is filed as biochemical.
Data set [10] has as its system JNK2α2 (Y130A). The data set is described as follows: c-Jun phosphorylation in HEK293T cells transfected with JNK2α2. It is filed as cell-based. As to conditions: 0-100 μM. In short, it runs like this: (§1)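 HEK293T cells were transfected with JNK2α2 DRS mutants (Y130A or C163A) or empty pcDNA3 vector and treated with test compound (0–100 μM). Western blots tracked JNK autophosphorylation and c-Jun phosphorylation, compared with non-transfected cells. Results are representative of three independent experiments.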

Data set [11] concerns the target WT-MKK4 (Homo sapiens, UniProt P45983). As to the kind of experiment: Phosphorylation of inactive JNK1 by active MKK4. It is filed as biochemical.
The target in data set [12] is p38MAPKγ (Homo sapiens, UniProt P53778). The data set is described as follows: MAP kinase selectivity assay, p38MAPKγ. It is filed as biochemical.
For data set [13], the system named is JNK. As to the kind of experiment: Steady-state kinetic analysis of c-Jun phosphorylation. It is filed as biochemical. Conditions: partial competitive inhibition model. The procedure, abridged:
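Initial velocities were measured with c-Jun varied at 0.63-20 μM and test compound fixed at several levels (0-50 μM), with saturating MgATP at 0.5 mM. Rates came from linear least-squares fits of product versus time. Double-reciprocal plots were checked for linearity. Data were fitted by nonlinear least squares to a partial competitive inhibition equation.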

Data set [14] relates to ERK2 pathway. The data set is described as follows: ERK pathway specificity in HEK293 cells, EGF induced. It is filed as cell-based. As to conditions: 100 μM. In short, it runs like this:
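HEK293 cells received DMSO or test compound (0-100 μM) for 12 hours. The ERK pathway was then induced with 50 ng EGF for 5-10 minutes and cells were lysed. Lysates were run on 10% SDS-PAGE and western blotted for phospho-ERK and phospho-p90RSK.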

Data set [15] concerns the target JNK3 (Homo sapiens, UniProt P53779). As to the kind of experiment: Phosphorylation of GST-c-Jun. It is filed as biochemical. The procedure, abridged: (§2)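 Activated JNK isoforms phosphorylated GST-c-Jun (1-221) at 2 μM across a dose range of test compound. Dose-response data were fitted to V0 = V00 − V00·i/(i+K50) + V′, where K50 is the half-maximal concentration and V′ is the residual rate at saturating inhibitor.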

In data set [16] the target is p38MAPKβ (Homo sapiens, UniProt Q15759). As to the kind of experiment: MAP kinase selectivity assay, p38MAPKβ. It is filed as biochemical.
Data set [17] has as its target p38MAPKδ (Homo sapiens, UniProt O15264). As to the kind of experiment: MAP kinase selectivity assay, p38MAPKδ. It is filed as biochemical.
Data set [18] concerns the target JNK1 (Homo sapiens, UniProt P45983). As to the kind of experiment: Phosphorylation of GST-c-Jun. It is filed as biochemical. The procedure, abridged: as §2
Data set [19] deals with Akt phosphorylation mediated by JNK2α2. The data set is described as follows: Akt phosphorylation at Ser-473 in HEK293T cells transfected with WT-JNK2α2. It is filed as cell-based. As to conditions: HEK293T transfected with WT-JNK2α2, without anisomycin. The procedure, abridged:
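Wild-type JNK2α2 was transfected into HEK293T cells. Cells were exposed to DMSO vehicle or a series of test compound concentrations, with no anisomycin stimulation. Akt activation was followed as phosphorylation at Ser-473.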

Data set [20] deals with WT-MKK7 (Homo sapiens, UniProt P45983). The data set is described as follows: Phosphorylation of inactive JNK1 by active MKK7. It is filed as biochemical.
Data set [21] relates to activated JNK1, JNK2 and JNK3. It is filed as biochemical. Conditions: read-out: IC50 values; range over JNK1, JNK2 and JNK3; GST-c-Jun 2 μM. In short, it runs like this: as §2
Data set [22] has as its target ERK2 (Homo sapiens, UniProt P28482). The data set is described as follows: MAP kinase selectivity assay, ERK2. It is filed as biochemical.
The test system of data set [23] is MDA-MB-231 cells. As to the kind of experiment: Scratch wound closure assay. It is filed as cell-based, human. Conditions: 100 and 200 μM, 24 hrs post-wounding. In short, it runs like this: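 MDA-MB-231 cells were pretreated with graded concentrations of test compound. A scratch wound was then made and medium was replaced with 1% FBS-containing medium. Wound closure was measured at 0 and 24 h post-wounding, with viability checked alongside. Three independent experiments.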

For data set [24], the system named is JNK2α2 (C163A). The data set is described as follows: c-Jun phosphorylation in HEK293T cells transfected with JNK2α2. It is filed as cell-based. As to conditions: 0-100 μM. In short, it runs like this:
as §1

WT-MKK4, sequence (P45983 whole entry): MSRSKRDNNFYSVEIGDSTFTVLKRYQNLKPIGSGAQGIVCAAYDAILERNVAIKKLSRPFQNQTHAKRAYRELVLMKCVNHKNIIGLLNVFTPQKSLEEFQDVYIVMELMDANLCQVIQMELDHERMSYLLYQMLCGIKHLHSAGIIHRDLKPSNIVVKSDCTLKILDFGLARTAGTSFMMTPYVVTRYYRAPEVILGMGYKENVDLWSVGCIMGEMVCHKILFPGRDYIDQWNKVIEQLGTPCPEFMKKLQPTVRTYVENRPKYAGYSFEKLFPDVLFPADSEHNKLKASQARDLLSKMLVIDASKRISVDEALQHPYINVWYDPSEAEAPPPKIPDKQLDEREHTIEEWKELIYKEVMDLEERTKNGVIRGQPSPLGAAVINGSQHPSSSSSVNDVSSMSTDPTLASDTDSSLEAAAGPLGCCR
p38MAPKγ, sequence (P53778 whole entry): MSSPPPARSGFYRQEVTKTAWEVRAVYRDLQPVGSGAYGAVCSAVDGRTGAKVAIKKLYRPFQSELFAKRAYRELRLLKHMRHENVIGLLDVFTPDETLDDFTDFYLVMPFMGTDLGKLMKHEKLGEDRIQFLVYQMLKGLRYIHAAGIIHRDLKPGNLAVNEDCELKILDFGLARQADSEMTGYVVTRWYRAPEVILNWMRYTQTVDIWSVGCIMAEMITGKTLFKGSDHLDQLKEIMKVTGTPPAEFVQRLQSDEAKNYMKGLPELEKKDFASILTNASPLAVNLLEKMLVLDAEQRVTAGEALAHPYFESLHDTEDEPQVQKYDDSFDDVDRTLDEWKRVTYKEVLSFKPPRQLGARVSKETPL
ERK1, sequence (P27361 whole entry, species assumed): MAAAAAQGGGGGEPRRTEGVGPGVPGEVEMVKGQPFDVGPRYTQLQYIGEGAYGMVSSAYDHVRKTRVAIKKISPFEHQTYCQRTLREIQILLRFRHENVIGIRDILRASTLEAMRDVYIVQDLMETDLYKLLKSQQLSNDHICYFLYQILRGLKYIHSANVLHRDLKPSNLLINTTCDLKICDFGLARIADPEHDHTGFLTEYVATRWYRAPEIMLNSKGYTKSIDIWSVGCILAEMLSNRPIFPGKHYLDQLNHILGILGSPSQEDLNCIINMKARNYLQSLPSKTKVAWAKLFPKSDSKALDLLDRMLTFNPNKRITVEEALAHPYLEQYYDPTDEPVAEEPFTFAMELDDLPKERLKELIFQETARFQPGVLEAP
ERK2, sequence (P28482 whole entry, species assumed): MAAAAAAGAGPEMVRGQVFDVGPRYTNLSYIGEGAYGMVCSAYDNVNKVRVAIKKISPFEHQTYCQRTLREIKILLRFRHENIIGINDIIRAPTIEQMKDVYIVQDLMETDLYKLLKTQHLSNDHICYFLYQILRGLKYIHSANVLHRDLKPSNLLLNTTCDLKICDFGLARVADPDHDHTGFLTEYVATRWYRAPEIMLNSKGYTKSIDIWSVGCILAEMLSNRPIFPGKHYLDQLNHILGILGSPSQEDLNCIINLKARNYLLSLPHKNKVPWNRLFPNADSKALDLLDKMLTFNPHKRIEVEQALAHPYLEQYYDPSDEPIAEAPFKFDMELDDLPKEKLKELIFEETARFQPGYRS
WT-MKK7, sequence (P45983 whole entry): as the sequence (P45983 whole entry) above
JNK1, sequence (P45983 whole entry): as above
JNK3, sequence (P53779 whole entry, canonical isoform): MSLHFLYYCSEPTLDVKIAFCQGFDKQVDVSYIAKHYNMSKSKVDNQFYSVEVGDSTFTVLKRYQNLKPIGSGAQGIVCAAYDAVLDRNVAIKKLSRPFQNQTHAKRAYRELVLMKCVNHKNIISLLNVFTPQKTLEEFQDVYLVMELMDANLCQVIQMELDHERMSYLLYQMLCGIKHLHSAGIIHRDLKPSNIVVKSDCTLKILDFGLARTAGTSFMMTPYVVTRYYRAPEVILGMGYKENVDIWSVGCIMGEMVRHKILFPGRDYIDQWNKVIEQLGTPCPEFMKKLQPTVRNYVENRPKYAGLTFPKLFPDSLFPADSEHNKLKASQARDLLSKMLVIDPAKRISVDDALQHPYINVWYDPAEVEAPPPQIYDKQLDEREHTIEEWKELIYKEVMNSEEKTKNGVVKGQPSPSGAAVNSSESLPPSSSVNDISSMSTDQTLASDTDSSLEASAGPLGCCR
p38MAPKδ, sequence (O15264 whole entry): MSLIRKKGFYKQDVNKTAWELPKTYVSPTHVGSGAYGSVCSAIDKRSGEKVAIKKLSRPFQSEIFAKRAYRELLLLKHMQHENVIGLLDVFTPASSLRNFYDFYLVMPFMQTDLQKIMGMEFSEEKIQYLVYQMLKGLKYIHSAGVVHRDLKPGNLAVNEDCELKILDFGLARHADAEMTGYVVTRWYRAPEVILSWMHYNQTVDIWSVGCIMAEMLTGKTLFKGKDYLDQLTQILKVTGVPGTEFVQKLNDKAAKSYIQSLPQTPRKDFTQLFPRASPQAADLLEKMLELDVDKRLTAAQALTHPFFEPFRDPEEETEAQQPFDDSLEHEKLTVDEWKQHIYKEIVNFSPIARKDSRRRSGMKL
p38MAPKβ, sequence (Q15759 whole entry): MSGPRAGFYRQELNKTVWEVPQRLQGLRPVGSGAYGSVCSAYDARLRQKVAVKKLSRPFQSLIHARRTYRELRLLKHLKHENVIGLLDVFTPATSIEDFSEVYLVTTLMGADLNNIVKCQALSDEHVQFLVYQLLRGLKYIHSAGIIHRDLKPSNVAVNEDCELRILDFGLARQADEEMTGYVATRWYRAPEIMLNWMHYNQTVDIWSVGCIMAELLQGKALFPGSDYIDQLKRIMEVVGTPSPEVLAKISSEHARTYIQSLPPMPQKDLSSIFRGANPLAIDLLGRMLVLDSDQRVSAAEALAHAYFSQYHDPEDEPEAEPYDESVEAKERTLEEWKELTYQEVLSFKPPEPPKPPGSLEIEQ

As for (+)-zuonin A, in data set [1], the “activation (phosphorylation) of JNK isoforms” value is “inhibits neither JNK activation nor c-Jun phosphorylation” and the “phosphorylation of c-Jun (phospho-Ser-63)” value is “inhibits neither JNK activation nor c-Jun phosphorylation”. Besides, in data set [2] (50 and 100 μM), the “effect on cell migration” value is recorded as “able to mildly suppress cell migration”. Moreover, in data set [3], the “cell viability during the migration assay” value was “unaffected” and the “cell viability during the wound assay” value is “unaffected”.

Turning to `O=c1[nH]nc(Sc2ncc([N+](=O)[O-])s2)n1-c1ccc2c(c1)OCCO2` [BI-78D3], the IC50 in data set [4] is 500 nM.

With `Oc1c2ccccc2c2c3c(cccc13)N=N2` [SP600125, reference compound], in data set [5], the IC50 was 40 to 100 nM. In addition, the “JNK2α2 phosphorylation in cells stimulated using anisomycin” value in [6] (HEK293T over-expressing JNK2α2, with anisomycin) is given as “no longer able to inhibit”. In addition, the JNK2α2 autophosphorylation result in data set [6] is reported as “autophosphorylation was inhibited”. For the same molecule, the “ED50 for JNK activity” value in [7] is around 10000 nM.

With `COc1cc([C@H]2O[C@H](c3ccc4c(c3)OCO4)[C@H](C)[C@H]2C)ccc1O[C@H](C)[C@@H](O)c1ccc2c(c1)OCO2` [saucerneol F], the “nitric oxide (NO) production” value in data set [8] was “inhibits nitric oxide (NO) production in a dose-dependent manner”.

Take (−)-zuonin A: the IC50 in [9] is above 200000 nM; in data set [11] (inhibits the phosphorylation of JNK (inactive JNK1) by MKK4), ~1800 nM and 1800 nM; in data set [12], above 200000 nM; in data set [15] (GST-c-Jun 2 μM) it was 1740 ± 160 nM; in data set [17], above 200000 nM; in data set [18] (GST-c-Jun 2 μM), 1700 ± 260 nM. The IC50 in data set [20] (inhibits the phosphorylation of JNK (inactive JNK1) by MKK7) is 1990 ± 150 nM; in data set [21], 1700 to 2900 nM; in [22], above 200000 nM. Besides, the “% Inhibition at Saturating (−)-zuonin A (200 μM)” value is recorded as 10% in [9] (200 μM); 77% in data set [11] (200 μM, phosphorylation of JNK); 10% in [12] (200 μM); 73% in [15] (200 μM); 15% in data set [16]; 10% in data set [17] (200 μM). For the same molecule, the “% Inhibition at Saturating (−)-zuonin A (200 μM)” value is given as 75% in [18] (200 μM); 50% in [20] (200 μM, phosphorylation of JNK); 10% in data set [22] (200 μM). In addition, the figures for the “sensitivity of c-Jun phosphorylation” value in data set [10] and in [24] were “more sensitive” and “unresponsive”, respectively. The “activation (phosphorylation) of JNK isoforms” value in data set [1] is listed as “blunts the activation of the JNK isoforms in cells in a dose-dependent manner”. The “phosphorylation of c-Jun (phospho-Ser-63)” value in data set [1] is on record as “clearly blunted”. Also, the “ED50 for inhibiting JNK phosphorylation” value in [1] (HEK293 cells, stimulation by anisomycin) is recorded as “around 25 μM”. In addition, the inhibition of migration entry in data set [2] (50 μM) was “approximately 45%”; in [2] (100 μM), around 80%. Further, the “α (factor by which affinity of JNK for c-Jun is weakened)” value in data set [13] was around 5. In addition, the “β (effect on kcat)” value in data set [13] is 1. For the same molecule, the “phosphorylation of ERK or its protein substrate p-90RSK” value in data set [14] was “no effect”. Moreover, in data set [6], the JNK2α2 autophosphorylation entry was “unable to inhibit JNK2α2 autophosphorylation even at a concentration of 100 μM”. Besides, in data set [6] (HEK293T, without anisomycin), the “ED50 for phosphorylation of c-Jun mediated by over-expressed JNK2α2” value is given as “approximately 25 μM”. Further, the “Akt phosphorylation (Ser-473) mediated by JNK2α2” value in [19] is reported as “able to inhibit Akt phosphorylation”. Besides, the “cell viability during the migration assay” value in data set [3] is recorded as “unaffected”. In addition, the “cell viability during the wound assay” value in data set [3] is listed as “unaffected”. Moreover, the wound closure entry in data set [23] is listed as “sufficient to inhibit wound closure”.

What is called IC50 is the concentration that gives 50% inhibition. For orientation: % Inhibition means the change of the read-out against control, counted positive when it falls. Lower therefore signals a weak effect.

These data come from PMC6459613 (ACS chemical biology, 2012).
